Rows were chosen to be rich in hits. Some 2.2% of all compounds tested hit in one or more screens of this group.
MT stabilizer: microtubule stabilization, imaging screen; % tubulin-high responders, % at 10 µM; HeLa tubulin immunostaining HCS, 24 h; share of cells brighter than vehicle mean+2SD; 200,000 tested, 0.83% active;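 active = plate Z-score above 3 for both tubulin-high and condensed-nucleus cell shares, with cell loss under 80%, at 10 µM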;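 note: anti alpha tubulin signal scored within the nucleus-defined area of each cell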
BaF3 parental: counter-screen for JAK2V617F inhibitors: parental Ba/F3 viability inhibitors; CellTiter-Glo ATP luminescence; inhibition, % at 5.6 µM; 220,000 tested, 1.1% active; AID 1486;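 active = inhibition above a per-campaign cutoff, the mean inhibition of all tested compounds plus 3 SD, cut at about 27% in these data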;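 note: 0% = DMSO wells and 100% = JAK Inhibitor I control wells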
b-catenin transl: alters nuclear translocation of beta-catenin in HeLa cells; immunofluorescence imaging; nuclear translocation activity, % at 5 µM; 190,000 tested, 0.3% active;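 active = nuclear translocation activity above 50% at 5 µM, with a well cell count of 50 or more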;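 note: per-cell ratio of nuclear to cytoplasmic median beta-catenin stain intensity; plate controls were DMSO negative control for no effect and GSK-3 inhibitor IX positive control for full effect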
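Read-out: Nuclear/cytoplasmic beta-catenin signal ratio, % activation | Assay system: Human HeLa cell line | Times: 24 h compound exposure at 37°C, 5% CO2 | Signal: Fluorescence imaging of beta-catenin antibody stain plus DAPI | Dosing: 5 µM primary, 0.02–20 µM confirmation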
Ba/F3 V617F tox: lowers viability of Ba/F3 cells expressing EpoR and JAK2V617F; 220,000 tested, 1.1% active; inhibition, % at 5.6 µM; ATP luminescence;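 active = inhibition above the campaign mean plus 3 SD over all tested compounds, cut at about 24% in these data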;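 note: cytokine-independent growth of Ba/F3 cells driven by EpoR plus mutant JAK2; 0% = DMSO-treated cells and 100% = JAK inhibitor I control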
APP 5UTR inh: APP translation inhibition; SH-SY5Y APP 5'UTR-luciferase reporter, luminescence; inhibition, % at 2 µM; 190,000 tested, 0.82% active; AID 1285;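 active = inhibition above a set limit, derived from the sample mean plus 3 SD, cut at about 45% in these data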
IEC-6 tox: counter-screen for KLF5 inhibitors: cytotoxicity in IEC-6 cells; IEC-6 cytotoxicity, luminescence viability; inhibition, % at 5 µM; 290,000 tested, 0.78% active; AID 1825;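 note: 0% = plate median of test compound wells and 100% = cytotoxic reference compound wells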
BaF3 tox 2: reduces parental Ba/F3 viability, JAK2V617F counter-screen; 580 tested, 31% active; inhibition, % at 5.6 µM; shares compounds with Ba/F3 V617F tox; AID 1520; CellTiter-Glo luminescence; cells kept alive by added IL-3;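 active = cell growth inhibition above the hit limit set in the earlier mutant JAK2 cell screen, cut at about 27% in these data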;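 note: plate controls were DMSO-treated cells for no effect and JAK Inhibitor I control wells for full effect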
JAK2V617F confrm: confirmation: loss of viability in JAK2V617F-dependent Ba/F3 cells; inhibition, % at 5.6 µM; shares compounds with Ba/F3 V617F tox; Ba/F3 EpoR-JAK2V617F viability, CellTiter-Glo luminescence; AID 1521; 580 tested, 66% active;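 active = mean inhibition above the hit cutoff derived in the earlier primary screen, cut at about 25% in these data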;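 note: 0% = DMSO-treated cells and 100% = JAK inhibitor I control wells; higher means lower luminescence from reduced cell ATP and viability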
IEC-6 tox confirm: confirmation of cytotoxic compounds in rat IEC-6 intestinal epithelial cells; inhibition, % at 5 µM; shares compounds with IEC-6 tox; 1,900 tested, 63% active; IEC-6 rat intestinal epithelial viability, luminescence;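 note: 0% = vehicle and 100% = reference cytotoxic drug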
Starred values were filed as active, the others as inactive; . = no result given. Cut-off read from the data, not from the text of the source, unless noted: active = inhibition above about 22%; inactive = the rest.

SMILES | MT stabilizer | BaF3 parental | b-catenin transl | Ba/F3 V617F tox | APP 5UTR inh | IEC-6 tox | BaF3 tox 2 | JAK2V617F confrm | IEC-6 tox confirm
Cc1nc(NCc2ccco2)c2c(C)c(C)sc2n1 | 2.0 | 3.7 | 8.0 | 26.8* | 3.5 | 18.5 | 34.1* | 84.5* | .
CC(=O)OC[C@H]1O[C@@H](n2ncc(=O)[nH]c2=O)[C@H](OC(C)=O)[C@@H]1OC(C)=O | 3.5 | 26.4 | . | 60.9* | -6.6 | 39.3* | 53.0* | 75.0* | 22.0*
COc1ccccc1S(=O)(=O)n1cc(Cc2ccccc2)c(N)n1 | 6.0 | 0.8 | -5.7 | 99.7* | -0.3 | -0.2 | -6.6 | -5.3 | .
COc1ccc(CCNc2nc(C)nc3c2oc2ccccc23)cc1OC | 1.9 | 18.2 | 12.0 | 1.5 | -19.6 | 12.1 | . | . | .
O=[N+]([O-])c1ccc(Sc2nnnn2-c2ccccc2)nc1 | 4.7 | 2.8 | -1.5 | 68.9* | 93.8* | 37.5* | 29.4* | 99.7* | 44.2*
Brc1cccc(CN2CCN(c3ncccn3)CC2)c1 | . | . | . | . | . | 2.7 | . | . | .
Cc1ccc(-n2nc3c(=O)n(CCCC(=O)NCc4ccccc4Cl)nc(C)c3c2C)cc1 | . | . | . | . | . | 11.3 | . | . | .
COC(=O)c1ccc(NC(=O)c2ccc[n+]([O-])c2)cc1 | . | . | . | . | . | -1.6 | . | . | .
CCOC(=O)c1cccc(N2C(=O)C3C4C=CC(CC4)C3C2=O)c1 (centres undefined) | . | . | . | . | . | 2.6 | . | . | .
O=C1c2ccc3c4c(ccc(c24)C(=O)N1CCCCO)C(=O)N(CCCCO)C3=O | 3.4 | 13.1 | 0.2 | 31.6* | 28.5 | 29.1* | 78.9* | 91.4* | 36.6*
CC(=O)Cc1cc(O)c2ccccc2c1OC(=O)c1ccccc1 | 4.7 | -3.8 | 1.2 | 27.8* | -6.6 | 54.9* | 27.6* | 40.5* | -9.2
COc1ccc(NC(=S)N2CCN(C(=O)c3ccco3)CC2)cc1OC | . | . | . | . | . | -1.8 | . | . | .
CCCc1cc(=O)oc2cc(C)cc(OC(C)C(=O)NCc3ccncc3)c12 (centres undefined) | . | . | . | . | . | 3.4 | . | . | .
O=C(NCCCN1CCOCC1)c1cccnc1 | 5.9 | 1.0 | -0.7 | -5.3 | 9.8 | -0.8 | . | . | .
COc1cccc(/C=N/NC(=O)c2[nH]nc3c2CCc2ccccc2-3)c1 | . | -0.9 | -3.7 | 29.1* | . | 23.3* | 43.7* | 92.5* | 43.4*
COCCN(CC(=O)NCC1CCCO1)C(=O)CCC(=O)Nc1cc(C)on1 (centres undefined) | 2.1 | 0.6 | -1.4 | 34.9* | -3.1 | -6.2 | -5.5 | -8.1 | .
N#C/C(=C\c1ccc(O)c(O)c1)C(=O)NCCCc1ccccc1 | 4.5 | 4.4 | 0.4 | 55.5* | -2.8 | 8.8 | -2.0 | 87.1* | .
O=C(c1cc([N+](=O)[O-])ccc1N1CCOCC1)N1CCCCC1 | 2.3 | 11.7 | -4.7 | 4.5 | -7.2 | 7.9 | . | . | .
Nc1nc(N)nc(-c2ccc(Oc3ccccc3)cc2)n1 | 1.9 | 2.6 | . | -1.3 | -11.6 | -9.1 | . | . | .
COc1ccc2c3c(cccc13)C(=O)N(O)C2=O | 4.8 | 1.5 | -2.2 | 30.1* | 9.7 | 62.8* | -2.1 | 17.8 | 33.3*
Cc1noc(C)c1CSc1nc2sc(C)c(C)c2c(=O)n1-c1ccccc1 | 2.0 | 11.4 | . | 7.1 | 11.7 | -0.3 | . | . | .
O=c1c(Cl)c(Cl)cnn1Cc1nnc(-c2ccc(Cl)cc2)o1 | 39.8 | -7.8 | 2.4 | 33.9* | 76.7* | 35.0* | 65.6* | 81.3* | 17.2
N#CC1=C(N)Oc2cc3ccccc3cc2C1c1cccnc1 (centres undefined) | 55.6* | 24.6 | -1.3 | 30.1* | 7.0 | 47.3* | 30.6* | 47.5* | 43.8*
Cc1cc(-c2nnc3n2N=C(c2ccccc2Br)CS3)n[nH]1 | . | 19.0 | -0.6 | 10.5 | . | -4.8 | . | . | .
O=C(CCC1CCCC1)Nc1ccc(C(=O)NCc2cccnc2)cc1 | 4.5 | 20.1 | 0.0 | 31.3* | 28.6 | 85.4* | 29.6* | 99.6* | 45.5*
SMILES | MT stabilizer | BaF3 parental | b-catenin transl | Ba/F3 V617F tox | APP 5UTR inh | IEC-6 tox | BaF3 tox 2 | JAK2V617F confrm | IEC-6 tox confirm
CCOc1ccc(CN(C)C(=O)[C@H](Cc2ccccc2)NC(=O)OCc2ccccc2)cc1OC | . | . | . | . | . | -6.2 | . | . | .
CCOC(=O)N1CCN(C(=O)c2ccc(NC(=O)c3ccc(C)cc3)cc2)CC1 | 2.8 | 13.9 | 0.4 | 24.4* | 10.4 | 4.6 | 2.9 | 32.5* | .
Cc1oc2c(O)c(O)ccc2c(=O)c1-c1ccccc1 | . | . | -0.7 | . | . | . | . | . | .
COc1cc(OC)c(OC)cc1CN1CCN(Cc2ccco2)CC1 | . | . | . | . | . | -4.1 | . | . | .
Cn1cc(C(=O)N/N=C/c2ccc3c(c2)OCO3)c2ccccc21 | . | 19.4 | 0.0 | 47.7* | . | 52.7* | 12.5 | 22.8 | 47.9*
Cc1cccc(NC(=O)c2cnn3ccccc23)c1C | . | 9.6 | 3.1 | 27.9* | . | 2.4 | 5.5 | 25.4* | .
CCN(CC)CCn1c(-c2ccc(C)cc2)nc(=S)c2c1CC(C)(C)OC2 | . | -2.9 | -2.3 | 1.6 | . | 3.7 | . | . | .
Cc1nc(-c2ccccc2)cc(N2CCCC2)n1 | 1.2 | 0.4 | -0.8 | -0.9 | -0.8 | 7.8 | . | . | .
COc1ccc(S(=O)(=O)Nc2ccccn2)cc1 | . | . | . | . | . | -5.4 | . | . | .
CN(C1CCCC1)C1CCN(C(=S)Nc2cc(F)cc(F)c2)CC1 | 1.4 | 20.0 | 0.4 | 30.6* | 6.9 | 5.7 | 3.5 | 31.9* | .
CC1=CSC2=NC(=O)/C(=C/c3cccc(OC(=O)c4ccco4)c3)C(=N)N12 | 2.0 | 4.1 | -1.3 | 33.6* | 19.2 | 1.9 | -3.4 | -4.5 | .
O=C(NCCCCNC(=O)c1c(F)c(F)c(F)c(F)c1F)c1c(F)c(F)c(F)c(F)c1F | 2.0 | 1.4 | . | -1.8 | 0.5 | 1.4 | . | . | .
Cc1cccc(Nc2nc(N)nc(CCl)n2)c1C | . | 3.5 | 0.1 | 99.6* | . | 101.7* | 4.5 | 98.4* | 1.0
CCOc1ccc(OCCn2c(=S)[nH]c3c(N)ncnc32)cc1 | 2.1 | 5.6 | -0.5 | -2.4 | 0.1 | -8.1 | . | . | .
O=C(Nc1ccccc1)c1ccc(-c2ccc(Br)cc2)o1 | 1.1 | -1.1 | . | -3.0 | -43.3 | 9.3 | . | . | .
COc1ccc(OC)c(NS(=O)(=O)c2ccc(SC)cc2)c1 | 24.6 | 26.3 | 1.2 | 29.7* | 4.4 | 21.6 | 18.5 | 70.3* | .
COc1cc(-c2noc(C)c2/C=C/c2ccc(C(=O)O)cc2)cc(OC)c1OC | . | . | . | . | . | -5.0 | . | . | .
CCC1CCCCN1S(=O)(=O)c1ccc(NC(=O)c2ccncc2)cc1 (centres undefined) | . | . | . | . | . | 7.0 | . | . | .
O=C1C=CC(=O)N1CCCCCCN1C(=O)C=CC1=O | 4.6 | -1.2 | -1.3 | 71.7* | 94.6* | 24.0* | 96.3* | 79.5* | 2.0
COc1ccnc(N=CNOCc2cccc(Cl)c2Cl)c1C#N | 1.7 | 5.7 | . | -1.9 | 14.9 | 0.9 | . | . | .
Cn1cc([N+](=O)[O-])c(C(=O)Nc2cc(Oc3ccccc3)cc([N+](=O)[O-])c2)n1 | 25.2 | 1.6 | 17.7 | 26.4* | 97.4* | 22.7* | 32.3* | 98.6* | 18.8

Screens (PubChem)
